The source made the active and inactive calls. The rule behind the calls is not given here.
Assays:
BaF3 [1] = test: Inhibition of EGFR-C797S/T790M/del19 mutant in mouse BaF3 cells assessed as reduction in EGFR phosphorylation at 300 nM incubated for 6 hrs by Western blotting analysis; type: cell-based
[2] = test system: Epidermal growth factor receptor (Homo sapiens), P00533 [UNDEFINED MUTATION]; conditions: PC-9, dose 10-1000 nM
[3] = test system: Epidermal growth factor receptor (Homo sapiens), P00533 [UNDEFINED MUTATION]; conditions: PC-9, dose 10-1000 nM; remark: listed apart in the source
[4] = test system: Epidermal growth factor receptor (Homo sapiens), P00533 [UNDEFINED MUTATION]; conditions: PC-9, dose 10-1000 nM; remark: listed apart in the source
[5] = test system: Epidermal growth factor receptor (Homo sapiens), P00533 [UNDEFINED MUTATION]; conditions: PC-9, dose 10-1000 nM; remark: listed apart in the source
[6] = test system: Epidermal growth factor receptor (Homo sapiens), P00533 [UNDEFINED MUTATION]; conditions: PC-9, dose 10-1000 nM; remark: listed apart in the source
BaF3 [7] = test: Inhibition of EGFR-C797S/T790M/L858R mutant in mouse BaF3 cells assessed as inhibition of S6 phosphorylation at 10 to 1000 nM incubated for 6 hrs by Western blotting analysis; type: cell-based; conditions: dose 10-1000 nM
Method in brief: (§1)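 Ba/F3 cells expressing EGFR-L858R-series mutants treated with inhibitors for 6 h. SDS lysates quantified by BCA, run on SDS-PAGE and blotted to PVDF. Probed for phospho-EGFR (Tyr1068), total EGFR and downstream phospho-proteins.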

[8] = test system: Epidermal growth factor receptor (Homo sapiens), P00533 [UNDEFINED MUTATION]; conditions: MGH121, dose 10-1000 nM
BaF3 [9] = test: Inhibition of EGFR-T790M/del19 mutant in mouse BaF3 cells assessed as inhibition of Akt phosphorylation at 10 to 1000 nM incubated for 6 hrs by Western blotting analysis; type: cell-based; conditions: dose 10-1000 nM
Method in brief: (§2)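 Ba/F3 cells carrying the stated EGFR mutant were made IL-3-independent after 1 week of 7 µM blasticidin selection. They were grown in low-glucose DMEM with 10% FBS and exposed to inhibitor for 6 h. Cells were washed in cold PBS, lysed in SDS buffer (100 mM Tris, 1% SDS, 10% glycerol) and boiled 5 min. Protein was measured by BCA, run on SDS-PAGE, transferred to PVDF, blocked in 5% BSA or milk/TBS-T, and immunoblotted.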

[10] = Cytotoxicity against mouse Ba/F3 EGFR-Del19/T790M/C797S cells assessed as inhibition of cell viability incubated for 72 hrs by CellTiter-Glo assay; type: functional, cell-based
BaF3 [11] = test: Inhibition of EGFR-C797S/T790M/del19 mutant in mouse BaF3 cells assessed as reduction in ERK phosphorylation incubated for 6 hrs by Western blotting analysis; type: cell-based
BaF3 [12] = test: Inhibition of EGFR-del19 mutant in mouse BaF3 cells assessed as inhibition of S6 phosphorylation at 10 to 1000 nM incubated for 6 hrs by Western blotting analysis; type: cell-based; conditions: dose 10-1000 nM; method in brief: as §2
[13] = test system: Epidermal growth factor receptor (Homo sapiens), P00533 [UNDEFINED MUTATION]; conditions: MGH121, dose 10-1000 nM; remark: listed apart in the source
BaF3 [14] = test: Inhibition of EGFR-C797S/T790M/L858R mutant in mouse BaF3 cells assessed as inhibition of EGFR phosphorylation at 10 to 1000 nM incubated for 6 hrs by Western blotting analysis; type: cell-based; conditions: dose 10-1000 nM; method in brief: as §1
PC-9 [15] = test: Inhibition of EGFR T790M/del19 mutant in human PC-9 cells assessed as reduction in S6 phosphorylation at 10 to 1000 nM by Western blotting analysis; type: cell-based; conditions: dose 10-1000 nM
[16] = test system: Epidermal growth factor receptor (Homo sapiens), P00533 [UNDEFINED MUTATION]; conditions: MGH121, dose 10-1000 nM; remark: listed apart in the source
PC-9 [17] = test: Inhibition of EGFR T790M/del19 mutant in human PC-9 cells assessed as reduction in ERK phosphorylation at 10 to 1000 nM by Western blotting analysis; type: cell-based; conditions: dose 10-1000 nM
BaF3 [18] = test: Inhibition of EGFR-del19 mutant in mouse BaF3 cells assessed as inhibition of ERK phosphorylation at 10 to 1000 nM incubated for 6 hrs by Western blotting analysis; type: cell-based; conditions: dose 10-1000 nM; method in brief: as §2
BaF3 [19] = type: cell-based; conditions: Mus musculus, dose 10-1000 nM, time 6.0 hrs
BaF3 [20] = test: Inhibition of EGFR-C797S/T790M/del19 mutant in mouse BaF3 cells assessed as reduction in Akt phosphorylation incubated for 6 hrs by Western blotting analysis; type: cell-based
BaF3 [21] = test: Inhibition of EGFR-C797S/T790M/L858R mutant expressed in mouse BaF3 cells assessed as inhibition of ERK phosphorylation at 10 to 1000 nM incubated for 6 hrs by Western blotting analysis; type: cell-based; conditions: dose 10-1000 nM; method in brief: as §1
BaF3 [22] = test: Inhibition of EGFR-C797S/T790M/del19 mutant in mouse BaF3 cells assessed as reduction in EGFR phosphorylation incubated for 6 hrs by Western blotting analysis; type: cell-based
[23] = test system: Epidermal growth factor receptor (Homo sapiens), P00533 [UNDEFINED MUTATION]; conditions: MGH121, dose 10-1000 nM; remark: listed apart in the source
[24] = test system: Epidermal growth factor receptor (Homo sapiens), P00533 [UNDEFINED MUTATION]; conditions: PC-9, dose 10-1000 nM; remark: listed apart in the source
PC-9 [25] = test: Inhibition of EGFR T790M/del19 mutant in human PC-9 cells assessed as reduction in Akt phosphorylation at 10 to 1000 nM by Western blotting analysis; type: cell-based; conditions: dose 10-1000 nM
BaF3 [26] = test: Inhibition of EGFR-T790M/del19 mutant in mouse BaF3 cells assessed as inhibition of EGFR phosphorylation at 10 to 1000 nM incubated for 6 hrs by Western blotting analysis; type: cell-based; conditions: dose 10-1000 nM; method in brief: as §2
BaF3 [27] = test: Inhibition of EGFR-C797S/T790M/L858R mutant expressed in mouse BaF3 cells assessed as inhibition of Akt phosphorylation at 10 to 1000 nM incubated for 6 hrs by Western blotting analysis; type: cell-based; conditions: dose 10-1000 nM; method in brief: as §1
BaF3 [28] = test: Inhibition of EGFR-del19 mutant in mouse BaF3 cells assessed as inhibition of Akt phosphorylation at 10 to 1000 nM incubated for 6 hrs by Western blotting analysis; type: cell-based; conditions: dose 10-1000 nM; method in brief: as §2
BaF3 [29] = test: Inhibition of EGFR-C797S/T790M/del19 mutant in mouse BaF3 cells assessed as reduction in S6 phosphorylation incubated for 6 hrs by Western blotting analysis; type: cell-based; method in brief: as §2
BaF3 [30] = type: cell-based; conditions: Mus musculus, dose 10-1000 nM, time 6.0 hrs; remark: listed apart in the source
BaF3 [31] = test: Inhibition of EGFR-T790M/del19 mutant in mouse BaF3 cells assessed as inhibition of ERK phosphorylation at 10 to 1000 nM incubated for 6 hrs by Western blotting analysis; type: cell-based; conditions: dose 10-1000 nM; method in brief: as §2
[32] = test system: Epidermal growth factor receptor (Homo sapiens), P00533 [UNDEFINED MUTATION]; conditions: PC-9, dose 10-1000 nM; remark: listed apart in the source
PC-9 [33] = test: Inhibition of EGFR T790M/del19 mutant in human PC-9 cells assessed as reduction in EGFR phosphorylation at 10 to 1000 nM by Western blotting analysis; type: cell-based; conditions: dose 10-1000 nM
[34] = test system: Epidermal growth factor receptor (Homo sapiens), P00533 [UNDEFINED MUTATION]; conditions: PC-9, dose 10-1000 nM; remark: listed apart in the source
[35] = Cytotoxicity against mouse Ba/F3 EGFR-Del19/T790M/C797S cells assessed as inhibition of cell viability by measuring fold change at 30 nM incubated for 72 hrs in presence of cetuximab by CellTiter-Glo assay relative to AP26113-analog alone; type: functional
BaF3 [36] = test: Inhibition of EGFR-T790M/del19 mutant in mouse BaF3 cells assessed as inhibition of S6 phosphorylation at 10 to 1000 nM incubated for 6 hrs by Western blotting analysis; type: cell-based; conditions: dose 10-1000 nM; method in brief: as §2
BaF3 [37] = type: cell-based; conditions: Mus musculus, dose 10-1000 nM, time 6.0 hrs; remark: listed apart in the source
BaF3 [38] = type: cell-based; conditions: Mus musculus, dose 10-1000 nM, time 6.0 hrs; remark: listed apart in the source

Chain of Epidermal growth factor receptor (Homo sapiens), P00533 [UNDEFINED MUTATION] (P00533 whole entry, looked up, stated change not applied): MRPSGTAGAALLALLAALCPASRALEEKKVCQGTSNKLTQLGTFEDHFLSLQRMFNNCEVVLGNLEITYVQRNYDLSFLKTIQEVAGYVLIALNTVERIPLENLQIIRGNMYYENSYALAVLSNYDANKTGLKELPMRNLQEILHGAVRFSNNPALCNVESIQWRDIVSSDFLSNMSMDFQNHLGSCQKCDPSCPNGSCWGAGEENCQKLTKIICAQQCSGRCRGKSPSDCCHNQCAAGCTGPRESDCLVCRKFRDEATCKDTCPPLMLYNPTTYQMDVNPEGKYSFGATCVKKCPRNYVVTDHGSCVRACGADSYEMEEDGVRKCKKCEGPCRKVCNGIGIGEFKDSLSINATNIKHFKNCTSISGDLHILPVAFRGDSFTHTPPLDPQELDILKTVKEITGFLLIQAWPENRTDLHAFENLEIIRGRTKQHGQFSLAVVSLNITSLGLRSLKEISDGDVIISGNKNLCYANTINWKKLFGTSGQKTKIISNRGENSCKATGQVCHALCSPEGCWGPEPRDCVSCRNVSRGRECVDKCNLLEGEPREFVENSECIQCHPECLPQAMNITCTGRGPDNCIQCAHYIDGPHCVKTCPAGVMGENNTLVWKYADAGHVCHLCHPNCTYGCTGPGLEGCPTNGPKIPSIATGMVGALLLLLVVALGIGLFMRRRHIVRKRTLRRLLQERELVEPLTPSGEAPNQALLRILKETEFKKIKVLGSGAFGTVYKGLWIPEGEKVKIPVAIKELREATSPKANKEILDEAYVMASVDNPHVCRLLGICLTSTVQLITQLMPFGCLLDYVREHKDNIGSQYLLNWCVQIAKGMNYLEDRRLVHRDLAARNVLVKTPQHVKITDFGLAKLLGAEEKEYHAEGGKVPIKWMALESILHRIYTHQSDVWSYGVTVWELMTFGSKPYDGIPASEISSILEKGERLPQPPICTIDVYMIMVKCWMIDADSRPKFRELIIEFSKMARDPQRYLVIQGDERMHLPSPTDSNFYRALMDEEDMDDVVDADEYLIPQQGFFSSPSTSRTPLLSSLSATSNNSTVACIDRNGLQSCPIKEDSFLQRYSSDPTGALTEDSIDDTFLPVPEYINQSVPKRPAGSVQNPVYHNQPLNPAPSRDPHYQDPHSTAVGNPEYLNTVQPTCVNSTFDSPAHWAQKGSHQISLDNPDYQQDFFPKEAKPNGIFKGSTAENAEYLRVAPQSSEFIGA

Cc1ccc(C(=O)Nc2ccc(CN3CCN(C)CC3)c(C(F)(F)F)c2)cc1C#Cc1cnc2cccnn12
inhibition (BaF3 [1]): inactive

COc1cc(N2CCC(N)CC2)ccc1Nc1ncc(Cl)c(-c2c[nH]c3ccccc23)n1
inhibition [2]: Active | inhibition [3]: Active | inhibition [4]: Active | inhibition [5]: Active

COc1cc(N2CCC(N(C)C)CC2)ccc1Nc1ncc(Cl)c(Nc2ccccc2P(C)(C)=O)n1
inhibition [6]: Active | inhibition (BaF3 [7]): Active | inhibition [8]: Active | inhibition (BaF3 [9]): Active | IC50 [10]: 59.1 nM | inhibition (BaF3 [11]): Active | inhibition (BaF3 [12]): Active | inhibition [13]: Active | inhibition (BaF3 [14]): Active | inhibition (PC-9 [15]): Active | inhibition [16]: Active | inhibition (PC-9 [17]): Active | inhibition (BaF3 [18]): Active | inhibition (BaF3 [19]): Active | inhibition (BaF3 [20]): Active | inhibition (BaF3 [21]): Active | inhibition (BaF3 [22]): Active | inhibition [23]: Active | inhibition [2]: Active | inhibition [24]: Active | inhibition (PC-9 [25]): Active | inhibition (BaF3 [26]): Active | inhibition (BaF3 [27]): Active | inhibition (BaF3 [28]): Active | inhibition [3]: Active | inhibition (BaF3 [29]): Active | inhibition (BaF3 [30]): Active | inhibition (BaF3 [31]): Active | inhibition [32]: Active | inhibition (PC-9 [33]): Active | inhibition [34]: Active | inhibition [4]: Active | fold change (FC) [35]: ~3 | inhibition (BaF3 [36]): Active | inhibition [5]: Active | inhibition (BaF3 [37]): Active | inhibition (BaF3 [38]): Active

COc1cc(N2CCC(N3CCN(C)CC3)CC2)ccc1Nc1ncnc(Nc2ccccc2S(=O)(=O)C(C)C)n1
inhibition (BaF3 [7]): inactive | inhibition (BaF3 [14]): inactive | inhibition (BaF3 [21]): inactive | inhibition (BaF3 [27]): inactive

Reference: ChEMBL document CHEMBL5705906 (Nat Commun, 2017)
